Measured values from ChEMBL document CHEMBL3351279, “Topoisomerase II inhibitors from the roots of Stellera chamaejasme L” (Bioorg Med Chem, 2014).
Activity calls are given as the source filed them. No cut-off for these calls is given here.

Legend:
[1] = tested on: A549; test: Cytotoxicity against human A549 cells after 72 hrs by SRB assay; assay type: functional, cell-based; conditions: A549, 72 h
In short: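 A549 cells grown in F12 with 10% heat-inactivated FBS (37°C, 5% CO2), seeded overnight, then exposed 72 h. Fixed in cold 10% TCA for 1 h at 4°C, stained with 4 mg/mL SRB in 1% acetic acid for 15 min, solubilized in 10 mM Tris-HCl, read at A560. Inhibition = [1 − A560treated/A560control]×100%; IC50 by Logit method, at least three independent tests.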

[2] = target: DNA topoisomerase 2-alpha (Homo sapiens) (UniProt P11388); test: Inhibition of DNA topoisomerase-2 (unknown origin) assessed as inhibition of supercoiled pBR322 relaxation at 100 uM after 15 mins by gel electrophoresis
In short: (§1)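 Supercoiled pBR322 relaxation with compounds at 100 µM. Topo I: 12.5 µg/mL DNA, 0.01 unit/µL enzyme, no ATP. Topo IIα: 6.67 µg/mL DNA, 0.0467 units/µL enzyme, 1 mM ATP. 37°C for 15 min, SDS stop, 1% agarose/TAE gel at 4 V/cm for 1 h, ethidium bromide stain.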

[3] = target: DNA topoisomerase 2-alpha (Homo sapiens) (UniProt P11388); test: Inhibition of DNA topoisomerase-2 (unknown origin) assessed as inhibition of kDNA decatenation at 100 uM after 15 mins by agarose gel electrophoresis
[4] = target: T1, DNA topoisomerase 1 (Homo sapiens) (UniProt P11387); test: Inhibition of DNA topoisomerase-1 (unknown origin) assessed as inhibition of supercoiled pBR322 relaxation up to 100 uM after 15 mins by gel electrophoresis; in short: as §1
T1 sequence (whole entry): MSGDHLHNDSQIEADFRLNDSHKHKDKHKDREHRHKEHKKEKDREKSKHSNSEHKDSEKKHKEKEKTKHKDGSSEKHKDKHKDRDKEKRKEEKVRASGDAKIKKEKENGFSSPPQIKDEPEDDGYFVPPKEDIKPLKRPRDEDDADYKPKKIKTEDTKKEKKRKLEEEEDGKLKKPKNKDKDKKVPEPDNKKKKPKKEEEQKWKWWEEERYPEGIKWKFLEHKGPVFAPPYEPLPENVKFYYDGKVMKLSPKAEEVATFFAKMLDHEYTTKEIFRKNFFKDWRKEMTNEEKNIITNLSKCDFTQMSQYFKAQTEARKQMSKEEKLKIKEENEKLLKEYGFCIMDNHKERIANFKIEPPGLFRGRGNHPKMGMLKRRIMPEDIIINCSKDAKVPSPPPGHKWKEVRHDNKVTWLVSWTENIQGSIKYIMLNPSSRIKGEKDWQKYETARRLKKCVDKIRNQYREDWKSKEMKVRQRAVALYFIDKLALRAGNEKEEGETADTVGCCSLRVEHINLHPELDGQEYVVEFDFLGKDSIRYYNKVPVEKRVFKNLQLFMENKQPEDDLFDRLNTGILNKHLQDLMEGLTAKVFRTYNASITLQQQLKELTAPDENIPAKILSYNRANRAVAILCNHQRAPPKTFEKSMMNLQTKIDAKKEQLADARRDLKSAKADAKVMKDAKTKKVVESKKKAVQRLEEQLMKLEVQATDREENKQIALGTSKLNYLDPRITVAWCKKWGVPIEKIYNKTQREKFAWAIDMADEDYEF

[5] = tested on: A549; test: Cell cycle arrest in human A549 cells assessed as accumulation at G2 phase at 300 nM after 24 hrs by propidium iodide staining-based flow cytometry (reference value: 18%); assay type: functional
[6] = tested on: A549; test: Induction of apoptosis in human A549 cells assessed as early apoptotic cells at 10 nM after 48 hrs by Annexin V/propidium iodide staining-based flow cytometry (reference value: 5.75%); assay type: functional
In short: (§2)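 After 48 h exposure, A549 cells resuspended in cold binding buffer with Annexin-V-FITC and PI, kept 10 min at room temperature in the dark, then analyzed on a FACSCalibur. Annexin-V+/PI− cells counted as early apoptotic.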

[7] = tested on: A549; test: Induction of apoptosis in human A549 cells assessed as early apoptotic cells at 30 nM after 48 hrs by Annexin V/propidium iodide staining-based flow cytometry (reference value: 5.75%); assay type: functional; in short: as §2
[8] = tested on: A549; test: Cell cycle arrest in human A549 cells assessed as accumulation at G2/M phase at 10 to 300 nM after 24 hrs by propidium iodide staining-based flow cytometry; assay type: functional

DNA topoisomerase 2-alpha (Homo sapiens), sequence (P11388 whole entry): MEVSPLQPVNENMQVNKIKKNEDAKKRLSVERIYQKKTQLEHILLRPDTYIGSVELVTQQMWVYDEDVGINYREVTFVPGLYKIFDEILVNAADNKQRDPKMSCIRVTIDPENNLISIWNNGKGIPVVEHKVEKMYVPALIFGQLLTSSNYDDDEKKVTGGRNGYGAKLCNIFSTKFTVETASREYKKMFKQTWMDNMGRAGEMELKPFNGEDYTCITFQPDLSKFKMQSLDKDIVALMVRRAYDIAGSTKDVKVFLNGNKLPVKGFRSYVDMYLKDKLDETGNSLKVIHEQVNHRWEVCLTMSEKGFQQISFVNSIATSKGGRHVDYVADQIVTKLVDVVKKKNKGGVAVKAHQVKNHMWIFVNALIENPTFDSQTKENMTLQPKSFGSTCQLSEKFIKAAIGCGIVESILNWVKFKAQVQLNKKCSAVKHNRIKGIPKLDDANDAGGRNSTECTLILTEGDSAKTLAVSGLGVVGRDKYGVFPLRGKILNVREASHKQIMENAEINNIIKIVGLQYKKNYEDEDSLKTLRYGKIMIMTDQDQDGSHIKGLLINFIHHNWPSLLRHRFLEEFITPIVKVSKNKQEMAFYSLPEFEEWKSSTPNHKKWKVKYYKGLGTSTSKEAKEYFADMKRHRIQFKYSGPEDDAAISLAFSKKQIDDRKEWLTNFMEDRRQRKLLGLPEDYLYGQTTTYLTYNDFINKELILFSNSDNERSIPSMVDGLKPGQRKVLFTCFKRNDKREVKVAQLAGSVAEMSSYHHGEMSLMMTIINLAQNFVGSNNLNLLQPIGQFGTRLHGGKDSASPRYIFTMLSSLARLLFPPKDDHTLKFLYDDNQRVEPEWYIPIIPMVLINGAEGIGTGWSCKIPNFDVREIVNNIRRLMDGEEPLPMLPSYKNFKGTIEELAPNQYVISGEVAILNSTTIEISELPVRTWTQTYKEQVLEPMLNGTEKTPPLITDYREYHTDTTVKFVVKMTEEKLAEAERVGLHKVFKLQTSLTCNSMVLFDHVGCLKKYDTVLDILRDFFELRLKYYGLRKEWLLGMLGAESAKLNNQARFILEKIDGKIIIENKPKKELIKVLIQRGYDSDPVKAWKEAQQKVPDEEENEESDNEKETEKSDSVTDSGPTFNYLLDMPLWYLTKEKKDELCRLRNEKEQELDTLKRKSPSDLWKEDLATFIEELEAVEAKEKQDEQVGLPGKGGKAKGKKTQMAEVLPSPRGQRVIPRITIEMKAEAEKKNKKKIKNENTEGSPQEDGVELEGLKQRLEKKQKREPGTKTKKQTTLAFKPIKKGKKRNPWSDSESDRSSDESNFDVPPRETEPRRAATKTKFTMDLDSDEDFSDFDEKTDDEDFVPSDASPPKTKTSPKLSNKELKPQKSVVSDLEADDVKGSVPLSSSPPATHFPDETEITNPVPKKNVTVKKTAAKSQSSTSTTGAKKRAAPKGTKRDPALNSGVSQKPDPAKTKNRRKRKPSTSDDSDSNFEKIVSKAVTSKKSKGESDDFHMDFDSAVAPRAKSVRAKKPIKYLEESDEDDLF

C=C(C)[C@@]1(O)[C@H](OC(=O)/C=C/C=C/CCCCCCCC)[C@@H]2[C@@H]3O[C@]3(CO)[C@@H](O)[C@]3(O)C(=O)C(C)=C[C@H]3[C@@]2(O)[C@H](C)[C@H]1OC(C)=O
IC50 [1]: 24 nM | inhibition [2]: Active | inhibition [3]: Active | inhibition [4]: inactive

COc1cc([C@@H]2c3cc4c(cc3[C@@H](O[C@@H]3O[C@@H]5CO[C@@H](C)O[C@H]5[C@H](O)[C@H]3O)[C@H]3COC(=O)[C@H]23)OCO4)cc(OC)c1O
inhibition [2]: Active

C=C(C)[C@]12C[C@@H](C)[C@@]34O[C@](CCCCCCCCC)(O[C@@H]1[C@@H]3[C@@H]1O[C@]1(CO)[C@@H](O)[C@]1(O)C(=O)C(C)=C[C@H]14)O2 [SIMPLEXIN]
IC50 [1]: 0.3 nM

C=C(C)[C@]1(OC(=O)/C=C\C=C\CCCCCCCCC)C[C@@H](C)[C@@]2(O)[C@H]([C@H]1O)[C@@H]1O[C@]1(CO)[C@@H](O)[C@]1(O)C(=O)C(C)=C[C@H]12
IC50 [1]: 2.7 nM | inhibition [2]: Active | inhibition [3]: Active | inhibition [4]: inactive | Activity [5]: >50% | Activity [6]: 17.57% | Activity [7]: 19.94% | Activity [8]: Active

C=C(C)[C@@]12O[C@@]3(/C=C/C=C/CCCCCCCCC)O[C@@H]1[C@@H]1[C@@H]4O[C@]4(CO)[C@@H](O)[C@]4(O)C(=O)C(C)=C[C@H]4[C@@]1(O3)[C@H](C)[C@H]2OC(C)=O
IC50 [1]: 0.4 nM

C[C@H]1CC=C2[C@H]1C[C@]1(O)C(=O)C[C@@]2(C)C1(C)CO (stereo not given in full)
IC50 [1]: 1950 nM

C=C(C)[C@]12C[C@@H](C)[C@@]34O[C@](/C=C/C=C/CCCCCCCCC)(O[C@@H]1[C@@H]3[C@@H]1O[C@]1(CO)[C@@H](O)[C@]1(O)C(=O)C(C)=C[C@H]14)O2
IC50 [1]: 0.7 nM | inhibition [2]: Active | inhibition [3]: Active | inhibition [4]: inactive

COc1cc(C[C@H]2COC(=O)[C@@H]2Cc2ccc3c(c2)OCO3)ccc1O
IC50 [1]: 273 nM

COc1cc([C@H]2OC[C@@H]3Cc4cc(OC)c(O)cc4C[C@@H]32)ccc1O
IC50 [1]: 1530 nM | inhibition [2]: Active | inhibition [3]: Active | inhibition [4]: inactive
